This note sets out measurements from ChEMBL document CHEMBL1138123, “Design, synthesis, and biological evaluation of pyrrolo[2,1-c][1,4]benzodiazepine and indole conjugates as anticancer agents” (2006).

Calls of active or inactive are those of the source. The calls are words filed in the database; no cut-off is given here.

Assay [1] deals with A2058. Description: Apoptotic effect on A2058 cells by measuring hypodiploid DNA content after 18 hrs exposure to 5 uM. The class given is functional, Homo sapiens. The gist of the method: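 A2058 human melanoma cells kept at 37 °C in 5% CO2 and passaged with 5 mM EDTA. Exposed to agent at 5 μM for 18 h, trypsinized, fixed 30 min in ice-cold 70% ethanol, and treated with RNase A (1 mg/mL) at 37 °C for 30 min. Stained with PI for 30 min at room temperature in the dark. DNA content read by flow cytometry on 10 000 events, reported as the percentage of cells in the sub-G1 region.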

The subject of assay [2] is Nucleic Acid. Description: Inhibition of cleavage activity of restriction endonuclease BamH1. The assay is classed as nucleic-acid assay. In outline:
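pBR322 plasmid DNA (0.5 μg) preincubated with compound at 5 μM in restriction buffer pH 7.5 plus BSA 0.1 mg/mL, 37 °C for 1 h. Excess BamHI (20 units) then added, 37 °C for a further 1 h, stopped at 65 °C for 20 min. Products run on 1.0% agarose in TAE at 100 V for 2 h and stained with ethidium bromide. Supercoiled/open-circular and fully linearized DNA run as controls.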

The test system of assay [3] is A2058. Description: Accumulation of A2058 cells in G1 phase as a measure for cell cycle arrest at 4 uM. The assay is classed as functional, Homo sapiens. The gist of the method:
(§1)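 Human melanoma A2058 cells exposed to graded concentrations (0–4 μM) for 24 h, DMSO as control. Cells collected by trypsinization, fixed in ice-cold 70% ethanol 30 min, treated with 1 mg/mL RNase A at 37 °C 30 min, then stained with propidium iodide/citrate/Triton X-100 at room temperature 30 min in the dark. DNA content of 10 000 events read by flow cytometry; G1, S and G2/M fractions gated from histograms.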

Assay [4] has as its system A2058. Briefly: Accumulation of A2058 cells in G1 phase as a measure for cell cycle arrest at 2 uM. The assay is classed as functional, Homo sapiens. The gist of the method: as §1
Assay [5] concerns A2058. Description: Accumulation of A2058 cells in G1 phase as a measure for cell cycle arrest at 1 uM. The assay is classed as functional, Homo sapiens. In outline:
as §1

Assay [6] concerns A2058. Briefly: Accumulation of A2058 cells in G2/M phase as a measure for cell cycle arrest at 4 uM. The assay is classed as functional, Homo sapiens. In outline: as §1
In assay [7] the test system is A2058. Briefly: Accumulation of A2058 cells in S phase as a measure for cell cycle arrest at 2 uM. The assay is classed as functional, Homo sapiens. In outline:
as §1

Assay [8] concerns A2058. Briefly: Accumulation of A2058 cells in G2/M phase as a measure for cell cycle arrest at 1 uM. The class given is functional, Homo sapiens. The gist of the method:
as §1

The test system of assay [9] is A2058. Briefly: Accumulation of A2058 cells in S phase as a measure for cell cycle arrest at 4 uM. The assay is classed as functional, Homo sapiens. The gist of the method: as §1
Assay [10] concerns A2058. Briefly: Accumulation of A2058 cells in S phase as a measure for cell cycle arrest at 1 uM. The assay is classed as functional, Homo sapiens. The gist of the method: as §1
Assay [11] has as its system A2058. Description: Accumulation of A2058 cells in G2/M phase as a measure for cell cycle arrest at 2 uM. The assay is classed as functional, Homo sapiens. The gist of the method:
as §1

In assay [12] the test system is A2058. Description: Apoptotic effect on A2058 cells by propidium iodide staining and Annexin V-FITC conjugate at 2 uM. The class given is functional, cell-based. Particulars: Homo sapiens. The gist of the method: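 A2058 cells given graded concentrations for 24 h, then 10^6 cells per sample labelled with annexin V–FITC together with propidium iodide and analysed by two-parameter flow cytometry. Percentage of annexin V-positive cells reported per concentration.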

In assay [13] the test system is SN12C. Briefly: Antiproliferative activity against SN12C Renal cancer cells. The assay is classed as functional. Particulars: Homo sapiens.
Assay [14] concerns UACC-62. Description: Antiproliferative activity against UACC62 melanoma cancer cells. Particulars: Homo sapiens. The assay is classed as functional.
Assay [15] concerns M14. Description: Antiproliferative activity against M14 melanoma cancer cells. The class given is functional. The conditions noted are these: Homo sapiens.
In assay [16] the test system is SF-268. Description: Antiproliferative activity against SF268 CNS cancer cells. The assay is classed as functional. The conditions noted are these: Homo sapiens.
Assay [17] has as its system RXF 393. Briefly: Antiproliferative activity against RXF393 Renal cancer cells. The class given is functional. The conditions noted are these: Homo sapiens.

`COc1cc2c(cc1O)N=C[C@@H]1CCCN1C2=O` showed an Activity in [1] of 45%.

For `COc1cc2c(cc1OCCCCNC(=O)c1cc3ccccc3[nH]1)N=C[C@@H]1CCCN1C2=O`, in assay [2], the result was Active. In addition, the Activity in [1] came to 46.8%.

For `COc1cc2c(cc1OCCCCCCNC(=O)c1cc3ccccc3[nH]1)N=C[C@@H]1CCCN1C2=O`, the Activity was found to be 29.2% in assay [3]; 25.7% in [4]; 41.1% in assay [5]; 50.6% in assay [1]; 12.5% in assay [6]; 25.2% in assay [7]. Moreover, the Activity worked out at 42.5% in assay [8], 42.8% in assay [9], 15.2% in [10] and 47.7% in [11]. Also, the outcome in assay [2] and in assay [12] was Active.

`COc1cc2c(cc1OCCCCCNC(=O)c1cc3ccccc3[nH]1)N=C[C@@H]1CCCN1C2=O`: the Activity in assay [1] is 2.9%.

For orientation: GI50 means the concentration giving 50% growth inhibition. Low values mean greater sensitivity of the cells, high ones lower sensitivity of the cells. In the case of `COc1cc2c(cc1OC(=O)c1cc3ccccc3[nH]1)N=C[C@@H]1CCCN1C2=O`, the 50% growth inhibitory concentration (GI50) in assay [13] was 210 nM; in [14], 290 nM; in assay [15] it was 162 nM. The compound further gave an Activity in assay [1] of 38.5%.

Take `COc1cc2c(cc1OCCCNC(=O)c1cc3ccccc3[nH]1)N=C[C@@H]1CCCN1C2=O`: the GI50 was 410 nM in assay [13]; 27 nM in assay [16]; 25 nM in [17]; 203 nM in [14]; 173 nM in assay [15]. In addition, in [2], the result was Active. In assay [1], the Activity is listed as 46.8%.
